Data as given in ChEMBL document CHEMBL1121799, “Beta-adrenoceptor stimulant properties of amidoalkylamino-substituted 1-aryl-2-ethanols and 1-(aryloxy)-2-propanols” (1981).

Tests used:
Canis familiaris [1] = test: Effective dose required for the maximum hind limb perfusion pressure(HLPP) in anesthetized dogs.; assay type: functional; settings: Canis lupus familiaris, Hindlimb
Summary of the method: (§1)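 Anesthetized dogs on pentobarbital (20 mg/kg iv, then 2 mg/kg iv every 30 min), ventilated with 40% O2 in air. Left hind limb pump-perfused from the abdominal aorta, heparin 500 IU/kg iv. HR from a lead II ECG-driven cardiotachometer. Arterial pCO2 held at 34-42 mmHg and pH 7.35-7.43. Cumulative iv doses in saline. ED50 taken from dose-response curves of peak HR or HLPP change.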

Canis familiaris [2] = species on record: Canis familiaris; test: Intrinsic sympathomimetic activity (ISA, calculated as the percent of maximum change in heart rate (HR); assay type: functional, Canis lupus familiaris
Summary of the method: (§2)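 Same anesthetized, ventilated dog preparation with a pump-perfused left hind limb. An isoproterenol curve was run first. About 45 min later, once HR and HLPP had returned to control, cumulative iv doses of test compound in saline were given. ISA is the maximum HR or HLPP change produced by the compound, expressed as a percentage of the isoproterenol maximum.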

Canis familiaris [3] = species on record: Canis familiaris; test: Selectivity is expressed as the ratio of ED50 on hind limb perfusion pressure to the ED50 on heart rate; assay type: functional, Canis lupus familiaris
Summary of the method: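 Cardioselectivity is the ratio of ED50 for HLPP to ED50 for HR. Both come from cumulative iv dose-response curves in pentobarbital-anesthetized dogs with a pump-perfused hind limb and a cardiotachometer reading HR.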

Canis familiaris [4] = species on record: Canis familiaris; test: Intrinsic sympathomimetic activity (ISA), calculated as the percent of maximum change in hind limb perfusion pressure (HLPP); assay type: functional, Canis lupus familiaris, Hindlimb; summary of the method: as §2
Canis familiaris [5] = test: Effective dose required for the maximum heart rate in anesthetized dogs.; assay type: functional; settings: Canis lupus familiaris; summary of the method: as §1

Row | SMILES | ED50 (Canis familiaris [1]) | ISA (Canis familiaris [2]) | Selectivity (Canis familiaris [3]) | ISA (Canis familiaris [4]) | ED50 (Canis familiaris [5])
1 | O=C(NCCNCC(O)c1cccc(O)c1)Nc1ccccc1.O=C(O)C(=O)O (centres undefined) | 0.286 µmol/kg | 42% | 2 | 55% | 0.143 µmol/kg
2 | O=C(NCCNCC(O)COc1ccc(O)c(O)c1)Nc1ccccc1.O=C(O)C(=O)O (centres undefined) | 0.1 µmol/kg | 80% | 24.4 | 100% | 0.0041 µmol/kg
3 | CC(C)C(=O)NCCNCC(O)COc1ccc(O)c(CO)c1.O=C(O)C(=O)O (centres undefined) | 0.27 µmol/kg | 26% | 6.3 | 30% | 0.043 µmol/kg
4 | CC(C)C(=O)NCCNCC(O)COc1cccc(O)c1.O=C(O)C(=O)O (centres undefined) | 0.26 µmol/kg | 25% | 1.2 | 33% | 0.209 µmol/kg
5 | COCCN(C)C(=O)NCCNCC(O)COc1ccc(O)cc1.O=C(O)C(=O)O (centres undefined) | > 3 µmol/kg | 27% | >250 | 0% | 0.012 µmol/kg
6 | CC(C)NCC(O)COc1cc(O)cc(O)c1.O=C(O)C(=O)O (centres undefined) | 0.012 µmol/kg | 32% | 1 | 25% | 0.012 µmol/kg
7 | CCN(CC)C(=O)NCCNCC(O)COc1ccc(O)cc1.O=C(O)C(=O)O (centres undefined) | 0.036 µmol/kg | 28% | 10 | 18% | 0.037 µmol/kg
8 | CC(C)NC(=O)NCCNCC(O)COc1ccc(O)cc1.O=C(O)C(=O)O (centres undefined) | 0.193 µmol/kg | 60% | 0.8 | 26% | 0.235 µmol/kg
9 | O=C(NCCNCC(O)COc1ccc(O)c(CO)c1)Nc1ccccc1.O=C(O)C(=O)O (centres undefined) | 0.112 µmol/kg | 42% | 2.5 | 32% | 0.045 µmol/kg
10 | CC(C)C(=O)NCCNCC(O)COc1ccc(O)c(O)c1.O=C(O)C(=O)O (centres undefined) | 0.0016 µmol/kg | 100% | 1 | 100% | 0.0016 µmol/kg
11 | CC(C)C(=O)NCCNCC(O)COc1ccc(O)cc1.O=C(O)C(=O)O (centres undefined) | 0.078 µmol/kg | 30% | 3.9 | 40% | 0.02 µmol/kg
12 | O=C(NCCO)NCCNCC(O)COc1ccc(O)cc1.O=C(O)C(=O)O (centres undefined) | 0.236 µmol/kg | 69% | 3.1 | 49% | 0.077 µmol/kg
13 | O=C(NCCNCC(O)c1ccc(O)c(O)c1)Nc1ccccc1.O=C(O)C(=O)O (centres undefined) | 0.0054 µmol/kg | 100% | 6 | 100% | 0.0009 µmol/kg
14 | O=C(NCCNCC(O)COc1ccc(O)cc1)Nc1ccccc1.O=C(O)C(=O)O (centres undefined) | 0.165 µmol/kg | 52% | 2.8 | 45% | 0.058 µmol/kg
15 | CC(C)C(=O)NCCNCC(O)COc1cc(O)cc(O)c1.O=C(O)C(=O)O (centres undefined) | 0.016 µmol/kg | 19% | 0.8 | 18% | 0.019 µmol/kg
16 | CC(C)NCC(O)COc1cccc(O)c1.O=C(O)C(=O)O (centres undefined) | 0.067 µmol/kg | 57% | 3.7 | 33% | 0.018 µmol/kg
17 | CC(C)NCC(O)COc1ccc(O)c(O)c1.O=C(O)C(=O)O (centres undefined) | 0.0012 µmol/kg | 100% | 1 | 100% | 0.0012 µmol/kg
18 | CC(C)NCC(O)c1cccc(O)c1 (centres undefined) [METATEROL] | 0.138 µmol/kg | 100% | 1.9 | 100% | 0.071 µmol/kg
19 | O=C(Cc1ccccc1)NCCNCC(O)COc1ccc(O)cc1.O=C(O)C(=O)O (centres undefined) | 0.09 µmol/kg | 40% | 3.3 | 40% | 0.027 µmol/kg
20 | CC(C)NCC(O)c1ccc(O)c(CO)c1 (centres undefined) | 0.009 µmol/kg | 100% | 0.04 | 100% | 0.222 µmol/kg
21 | O=C(O)C(=O)O.O=S(=O)(NCCNCC(O)COc1ccc(O)cc1)c1ccccc1 (centres undefined) | 0.055 µmol/kg | 55% | 0.7 | 45% | 0.074 µmol/kg
22 | CC(C)C(=O)NCCNCC(O)c1cc(O)cc(O)c1.O=C(O)C(=O)O (centres undefined) | 0.105 µmol/kg | 89% | 3 | 100% | 0.035 µmol/kg
23 | CC(C)NCC(O)c1cc(O)cc(O)c1 (centres undefined) [METAPROTERENOL] | 0.014 µmol/kg | 83% | 1 | 100% | 0.014 µmol/kg

Row | SMILES | ED50 (Canis familiaris [1]) | ISA (Canis familiaris [2]) | Selectivity (Canis familiaris [3]) | ISA (Canis familiaris [4]) | ED50 (Canis familiaris [5])
24 | CC(C)NCC(O)c1ccc(O)c(O)c1 (centres undefined) [ISOPROTERENOL] | 0.0008 µmol/kg | 100% | 0.5 | 100% | 0.0014 µmol/kg
25 | O=C(NCCNCC(O)COc1cccc(O)c1)Nc1ccccc1.O=C(O)C(=O)O (centres undefined) | > 1.5 µmol/kg | 21% | >170 | 0% | 0.009 µmol/kg
26 | CN(C)S(=O)(=O)NCCNCC(O)COc1ccc(O)cc1.O=C(O)C(=O)O (centres undefined) | 0.175 µmol/kg | 80% | 2.5 | 80% | 0.069 µmol/kg
27 | Cl.O=C(NCCNCC(O)COc1ccc(O)cc1)NCc1ccccc1 (centres undefined) | 0.081 µmol/kg | 80% | 4.3 | 70% | 0.019 µmol/kg
28 | CC(C)NC[C@H](O)COc1ccc(O)cc1 [PRENALTEROL] | 0.006 µmol/kg | 56% | – | 31% | 0.031 µmol/kg
29 | COCCNC(=O)NCCNCC(O)COc1ccc(O)cc1.O=C(O)C(=O)O (centres undefined) | 0.052 µmol/kg | 74% | 2.5 | 58% | 0.021 µmol/kg
30 | CN(CCO)C(=O)NCCNCC(O)COc1ccc(O)cc1.Cl (centres undefined) | 1.17 µmol/kg | 43% | 33 | 48% | 0.037 µmol/kg
31 | CC(C)NCC(O)c1ccc(O)cc1 (centres undefined) [DETERENOL] | 0.077 µmol/kg | 88% | 7.7 | 55% | 0.01 µmol/kg
32 | CC(C)C(=O)NCCNCC(O)c1ccc(O)cc1.O=C(O)C(=O)O (centres undefined) | 0.071 µmol/kg | 90% | 1.3 | 82% | 0.056 µmol/kg
33 | O=C(O)C(=O)O.O=S(=O)(NCCNCC(O)COc1ccc(O)cc1)Nc1ccccc1 (centres undefined) | 0.052 µmol/kg | 92% | 2.9 | 79% | 0.018 µmol/kg
34 | CN(C)C(=O)NCCNCC(O)COc1ccc(O)cc1.O=C(O)C(=O)O (centres undefined) | > 1 µmol/kg | 29% | >40 | 0% | 0.024 µmol/kg
35 | O=C(NCCNCC(O)c1cc(O)cc(O)c1)Nc1ccccc1.O=C(O)C(=O)O (centres undefined) | 0.755 µmol/kg | 80% | 1 | 100% | 0.755 µmol/kg
36 | NC(=O)NCCNCC(O)COc1ccc(O)cc1 (centres undefined) | 0.134 µmol/kg | 92% | 1.7 | 50% | 0.078 µmol/kg
37 | Cl.O=C(NCCNCC(O)COc1ccc(O)cc1)N(CCO)CCO (centres undefined) | 2.33 µmol/kg | 41% | 16 | 42% | 0.145 µmol/kg
38 | O=C(NCCNCC(O)COc1cc(O)cc(O)c1)Nc1ccccc1.O=C(O)C(=O)O (centres undefined) | > 5.5 µmol/kg | 28% | >135 | 0% | 0.041 µmol/kg
39 | O=C(NCCNCC(O)c1ccc(O)cc1)Nc1ccccc1.O=C(O)C(=O)O (centres undefined) | 0.228 µmol/kg | 71% | 2.3 | 70% | 0.098 µmol/kg
40 | CC(C)C(=O)NCCNCC(O)c1ccc(O)c(O)c1.O=C(O)C(=O)O (centres undefined) | 0.006 µmol/kg | 84% | 2.4 | 100% | 0.0025 µmol/kg
41 | CC(C)NCC(O)COc1ccc(O)c(CO)c1.O=C(O)C(=O)O (centres undefined) | 0.098 µmol/kg | 44% | 1.5 | 55% | 0.067 µmol/kg
42 | O=C(NCCNCC(O)c1ccc(O)c(CO)c1)Nc1ccccc1.O=C(O)C(=O)O (centres undefined) | 0.304 µmol/kg | 76% | 8 | 88% | 0.038 µmol/kg
43 | O=C(NCCNCC(O)COc1ccc(O)cc1)N1CCOCC1 (centres undefined) [XAMOTEROL] | > 3 µmol/kg | 50% | >250 | 0% | 0.012 µmol/kg
44 | CC(C)C(=O)NCCNCC(O)c1cccc(O)c1.O=C(O)C(=O)O (centres undefined) | 0.132 µmol/kg | 75% | 3.5 | 75% | 0.038 µmol/kg
45 | CC(C)C(=O)NCCNCC(O)c1ccc(O)c(CO)c1.O=C(O)C(=O)O (centres undefined) | 0.152 µmol/kg | 85% | 2 | 100% | 0.077 µmol/kg
